According to the M2OR odorant receptor database:

Legend:
Details in all cases: stereoisomer not certain
OR2M3 M302T = system: OR2M3 M302T
How it was run: (§1)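 Whether a receptor–molecule pair is responsive (active) rests on the original authors' judgment that its measured signal was statistically different from baseline. Pairs without that judgment are non-responsive (inactive). Sources used varied assay methods, commonly transient luciferase assays in mammalian cell lines.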

OR2M3 R266H = system: OR2M3 R266H
Chain of OR2M3 R266H (as listed by the source, stated change not applied): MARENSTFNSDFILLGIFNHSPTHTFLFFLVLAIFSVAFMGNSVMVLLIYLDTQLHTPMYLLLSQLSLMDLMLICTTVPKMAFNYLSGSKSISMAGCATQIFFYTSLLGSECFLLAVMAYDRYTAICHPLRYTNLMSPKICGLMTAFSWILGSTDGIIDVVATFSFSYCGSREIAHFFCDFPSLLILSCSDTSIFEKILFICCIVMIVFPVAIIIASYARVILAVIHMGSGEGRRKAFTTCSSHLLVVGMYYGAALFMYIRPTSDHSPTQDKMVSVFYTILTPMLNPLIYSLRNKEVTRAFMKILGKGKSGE
How it was run: as §1

OR2M3 R293S = system: OR2M3 R293S
Chain of OR2M3 R293S (as listed by the source, stated change not applied): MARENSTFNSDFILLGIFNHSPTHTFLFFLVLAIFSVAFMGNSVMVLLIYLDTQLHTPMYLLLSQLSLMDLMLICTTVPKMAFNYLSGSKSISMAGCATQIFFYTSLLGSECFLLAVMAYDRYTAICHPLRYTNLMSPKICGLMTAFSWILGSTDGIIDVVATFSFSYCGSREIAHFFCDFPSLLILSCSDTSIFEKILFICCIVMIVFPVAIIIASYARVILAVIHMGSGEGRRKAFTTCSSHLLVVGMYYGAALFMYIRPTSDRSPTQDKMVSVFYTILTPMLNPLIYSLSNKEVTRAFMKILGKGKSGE
How it was run: as §1

OR2M3 V78I = system: OR2M3 V78I
Chain of OR2M3 V78I (as listed by the source, stated change not applied): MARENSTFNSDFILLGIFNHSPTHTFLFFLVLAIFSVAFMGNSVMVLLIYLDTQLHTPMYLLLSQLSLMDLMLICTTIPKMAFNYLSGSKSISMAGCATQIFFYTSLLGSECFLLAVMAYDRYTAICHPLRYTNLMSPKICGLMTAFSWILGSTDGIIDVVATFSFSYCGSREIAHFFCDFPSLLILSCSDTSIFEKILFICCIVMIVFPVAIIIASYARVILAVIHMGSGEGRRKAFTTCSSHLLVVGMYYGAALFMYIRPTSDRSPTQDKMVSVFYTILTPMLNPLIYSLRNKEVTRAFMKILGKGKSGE
How it was run: as §1

OR2M3 Y259H = system: OR2M3 Y259H
Chain of OR2M3 Y259H (as listed by the source, stated change not applied): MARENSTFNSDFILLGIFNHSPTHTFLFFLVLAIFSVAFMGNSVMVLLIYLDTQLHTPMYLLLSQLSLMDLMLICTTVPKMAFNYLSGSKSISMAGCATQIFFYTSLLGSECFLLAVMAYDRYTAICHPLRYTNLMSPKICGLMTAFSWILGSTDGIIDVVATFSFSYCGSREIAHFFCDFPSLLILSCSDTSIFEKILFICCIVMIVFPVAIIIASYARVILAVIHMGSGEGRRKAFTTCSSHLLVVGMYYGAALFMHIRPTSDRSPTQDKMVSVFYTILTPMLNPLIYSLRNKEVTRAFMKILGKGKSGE
How it was run: as §1

OR2M5 A156G = system: OR2M5 A156G
Chain of OR2M5 A156G (as listed by the source, stated change not applied): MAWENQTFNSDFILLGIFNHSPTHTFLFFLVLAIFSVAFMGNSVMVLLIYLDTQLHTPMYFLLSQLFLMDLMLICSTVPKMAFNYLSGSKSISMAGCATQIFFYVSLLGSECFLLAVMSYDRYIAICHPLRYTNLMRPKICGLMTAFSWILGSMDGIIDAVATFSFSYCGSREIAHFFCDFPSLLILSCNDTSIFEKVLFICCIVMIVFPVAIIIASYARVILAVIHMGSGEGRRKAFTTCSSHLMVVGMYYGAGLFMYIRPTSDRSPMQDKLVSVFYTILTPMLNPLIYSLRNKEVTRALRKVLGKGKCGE
How it was run: as §1

OR2M5 A160V = system: OR2M5 A160V
Chain of OR2M5 A160V (as listed by the source, stated change not applied): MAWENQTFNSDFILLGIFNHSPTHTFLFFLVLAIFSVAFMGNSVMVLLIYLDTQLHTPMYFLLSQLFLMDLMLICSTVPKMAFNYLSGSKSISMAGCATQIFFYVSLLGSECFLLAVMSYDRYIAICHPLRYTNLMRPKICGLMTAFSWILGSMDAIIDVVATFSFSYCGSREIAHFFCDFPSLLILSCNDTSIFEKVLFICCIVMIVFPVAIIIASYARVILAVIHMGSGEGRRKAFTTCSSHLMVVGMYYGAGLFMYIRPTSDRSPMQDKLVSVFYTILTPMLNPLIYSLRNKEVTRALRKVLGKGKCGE
How it was run: as §1

OR2M5 G255A = system: OR2M5 G255A
Chain of OR2M5 G255A (as listed by the source, stated change not applied): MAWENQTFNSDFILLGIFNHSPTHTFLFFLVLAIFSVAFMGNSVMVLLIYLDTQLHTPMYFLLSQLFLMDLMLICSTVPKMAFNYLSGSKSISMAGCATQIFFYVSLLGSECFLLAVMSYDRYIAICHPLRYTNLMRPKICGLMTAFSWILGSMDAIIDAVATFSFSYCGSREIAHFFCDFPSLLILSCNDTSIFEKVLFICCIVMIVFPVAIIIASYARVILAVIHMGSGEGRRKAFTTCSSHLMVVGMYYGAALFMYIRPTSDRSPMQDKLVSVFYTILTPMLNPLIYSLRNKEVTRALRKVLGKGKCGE
How it was run: as §1

OR2M5 L273M = system: OR2M5 L273M
Chain of OR2M5 L273M (as listed by the source, stated change not applied): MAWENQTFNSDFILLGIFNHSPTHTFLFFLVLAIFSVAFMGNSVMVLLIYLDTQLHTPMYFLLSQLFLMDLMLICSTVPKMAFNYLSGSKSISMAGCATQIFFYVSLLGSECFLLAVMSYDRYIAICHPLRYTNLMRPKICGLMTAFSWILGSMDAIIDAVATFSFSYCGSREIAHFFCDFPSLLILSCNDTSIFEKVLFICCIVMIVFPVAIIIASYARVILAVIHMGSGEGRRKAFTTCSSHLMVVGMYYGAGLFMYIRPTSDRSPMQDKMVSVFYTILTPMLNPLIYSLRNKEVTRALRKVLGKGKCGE
How it was run: as §1

OR2M5 M154T = system: OR2M5 M154T
Chain of OR2M5 M154T (as listed by the source, stated change not applied): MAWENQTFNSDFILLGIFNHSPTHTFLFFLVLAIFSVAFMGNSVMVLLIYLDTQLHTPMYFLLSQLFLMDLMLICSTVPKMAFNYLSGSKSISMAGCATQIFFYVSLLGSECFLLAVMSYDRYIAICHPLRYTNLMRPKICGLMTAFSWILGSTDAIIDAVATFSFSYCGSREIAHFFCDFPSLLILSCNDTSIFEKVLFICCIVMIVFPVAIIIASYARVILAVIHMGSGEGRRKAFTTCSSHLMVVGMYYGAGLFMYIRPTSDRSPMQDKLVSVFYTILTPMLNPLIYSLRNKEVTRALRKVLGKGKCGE
How it was run: as §1

OR2M5 S119A = system: OR2M5 S119A
Chain of OR2M5 S119A (as listed by the source, stated change not applied): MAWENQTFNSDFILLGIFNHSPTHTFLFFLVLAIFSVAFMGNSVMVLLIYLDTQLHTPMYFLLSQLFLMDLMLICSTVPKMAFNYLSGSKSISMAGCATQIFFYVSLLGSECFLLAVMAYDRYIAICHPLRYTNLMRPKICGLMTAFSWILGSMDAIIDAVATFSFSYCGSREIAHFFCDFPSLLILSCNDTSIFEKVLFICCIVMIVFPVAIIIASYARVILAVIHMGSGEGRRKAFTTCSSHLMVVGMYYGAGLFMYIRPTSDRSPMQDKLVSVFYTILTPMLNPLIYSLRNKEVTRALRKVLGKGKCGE
How it was run: as §1

[1] = system: OR2M5 V105T A156G A160V G255A
How it was run: as §1

[2] = system: OR2M5 V105T A156G G255A L273M
How it was run: as §1

OR2M5 V105T A156G G255A = system: OR2M5 V105T A156G G255A
How it was run: as §1

[3] = system: OR2M5 V105T A156G V198I G255A
How it was run: as §1

OR2M5 V105T A156G = system: OR2M5 V105T A156G
How it was run: as §1

OR2M5 V105T G255H = system: OR2M5 V105T G255H
How it was run: as §1

Measured: odorant receptor agonist call;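 further: active if original authors judged signal statistically different from baseline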

Chain of OR2M3 M302T (as listed by the source, stated change not applied): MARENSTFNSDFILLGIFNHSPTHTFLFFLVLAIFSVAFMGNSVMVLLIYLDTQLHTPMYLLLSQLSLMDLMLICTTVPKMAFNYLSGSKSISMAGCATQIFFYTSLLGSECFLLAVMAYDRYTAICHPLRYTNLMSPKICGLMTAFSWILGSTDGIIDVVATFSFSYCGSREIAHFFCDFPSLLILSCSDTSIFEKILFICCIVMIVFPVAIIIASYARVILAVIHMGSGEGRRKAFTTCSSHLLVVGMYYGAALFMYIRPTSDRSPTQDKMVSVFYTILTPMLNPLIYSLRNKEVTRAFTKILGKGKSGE

CCC(S)C(C)CO (configuration not stated)
active: OR2M3 M302T | OR2M3 R266H | OR2M3 R293S | OR2M3 V78I
inactive: OR2M3 Y259H | OR2M5 A156G | OR2M5 A160V | OR2M5 G255A | OR2M5 L273M | OR2M5 M154T | OR2M5 S119A | [1] | [2] | OR2M5 V105T A156G G255A | [3] | OR2M5 V105T A156G | OR2M5 V105T G255H
